One may read the IC50 as the concentration that gives 50% inhibition.

For three compounds, IC50, Ratio IC50 and CI results are on record in ChEMBL document CHEMBL4014350, “Alkoxyurea-Based Histone Deacetylase Inhibitors Increase Cisplatin Potency in Chemoresistant Cancer Cell Lines” (J Med Chem, 2017).

Test [1] relates to A2780cisR. As to the kind of experiment: Antiproliferative activity against human A2780cisR cells measured after 72 hrs by MTT assay. It is filed as functional, cell-based. For orientation: Formazan colour is commonly taken as a measure of viable cells.
Test [2] can be described thus: Antiproliferative activity against human Med8A cells after 72 hrs by Celltiter-Glo assay. It is filed as functional, cell-based. In general terms: ATP-based viability assays read luminescence as a measure of living cells.
For test [3], the target named is Histone deacetylase 4 (Homo sapiens, UniProt P56524). Kind of test: Inhibition of recombinant human N-terminal GST-tagged/C-terminal His-tagged HDAC4 expressed in insect cells using Boc-K(Ac)-AMC as substrate by fluorescence assay.
Chain of Histone deacetylase 4 (P56524 whole entry): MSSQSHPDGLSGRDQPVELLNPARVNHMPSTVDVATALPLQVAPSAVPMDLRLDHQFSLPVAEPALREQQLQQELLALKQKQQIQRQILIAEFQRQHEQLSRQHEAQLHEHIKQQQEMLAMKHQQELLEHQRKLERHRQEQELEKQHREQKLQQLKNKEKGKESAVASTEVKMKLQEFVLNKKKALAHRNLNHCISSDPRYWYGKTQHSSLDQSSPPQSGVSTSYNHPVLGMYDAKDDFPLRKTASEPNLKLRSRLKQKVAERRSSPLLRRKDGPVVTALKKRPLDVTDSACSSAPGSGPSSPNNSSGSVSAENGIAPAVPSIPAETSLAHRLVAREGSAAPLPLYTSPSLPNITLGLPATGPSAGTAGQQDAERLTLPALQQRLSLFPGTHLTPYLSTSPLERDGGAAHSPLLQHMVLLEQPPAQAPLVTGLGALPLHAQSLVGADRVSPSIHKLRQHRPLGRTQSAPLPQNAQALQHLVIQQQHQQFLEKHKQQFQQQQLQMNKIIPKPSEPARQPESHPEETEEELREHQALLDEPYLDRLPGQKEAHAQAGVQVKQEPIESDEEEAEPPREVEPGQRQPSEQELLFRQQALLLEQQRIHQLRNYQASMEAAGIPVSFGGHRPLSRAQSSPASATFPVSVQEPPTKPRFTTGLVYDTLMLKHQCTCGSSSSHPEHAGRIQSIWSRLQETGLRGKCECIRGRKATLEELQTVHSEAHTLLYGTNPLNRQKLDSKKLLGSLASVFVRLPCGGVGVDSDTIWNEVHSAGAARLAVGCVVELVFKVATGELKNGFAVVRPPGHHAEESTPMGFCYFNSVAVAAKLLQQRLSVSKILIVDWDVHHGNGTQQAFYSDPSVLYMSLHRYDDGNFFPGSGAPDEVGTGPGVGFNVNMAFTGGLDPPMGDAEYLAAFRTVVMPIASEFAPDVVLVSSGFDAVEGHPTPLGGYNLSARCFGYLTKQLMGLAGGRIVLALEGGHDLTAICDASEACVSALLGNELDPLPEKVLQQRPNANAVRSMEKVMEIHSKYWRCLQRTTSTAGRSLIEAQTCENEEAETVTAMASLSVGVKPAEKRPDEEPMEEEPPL
The species named for test [4] is Homo sapiens. As to the kind of experiment: Selectivity index, ratio of IC50 for recombinant full length human C-terminal FLAG/His-tagged HDAC1 expressed in baculovirus infected sf9 cells to IC50 for full length human recombinant N-terminal GST-tagged HDAC6 expressed in baculovirus infected sf9 cells. The method, boiled down:
(§1)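 Ratio of isolated-enzyme IC50 values. HDAC1, HDAC6 and HDAC8 IC50s were each the mean ± SD of three independent experiments.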

The species entered for test [5] is Homo sapiens. Kind of test: Selectivity index, ratio of IC50 for human recombinant HDAC8 to IC50 for full length human recombinant N-terminal GST-tagged HDAC6 expressed in baculovirus infected sf9 cells. Summed up:
as §1

Test [6] concerns CAL-27. Kind of test: Potentiation of 0.316 uM cisplatin-induced cytotoxicity against human CAL27 cells assessed as decrease in cell viability by measuring combination index at 800 uM preincubated for 48 hrs followed by cisplatin treatment measured after 72 hrs by MTT assay. The conditions noted are these: in the assay text read “at 800 nM” for “at 800 uM”. The class given is functional. The method, boiled down:
(§2)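 Cal27 and cisplatin-resistant Cal27CisR cells were preincubated with the HDAC inhibitor for 48 h, then given cisplatin in combination. Viability was read by MTT after 72 h. The combination index was computed by the Chou–Talalay method: CI > 1 is antagonism, CI = 1 is additive, and CI < 0.9 is synergism. Points with fraction affected below 0.20 were flagged.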

The test system of test [7] is CAL-27. Kind of test: Potentiation of 0.5 uM cisplatin-induced cytotoxicity against human CAL27 cells assessed as decrease in cell viability measuring combination index at 500 uM preincubated for 48 hrs followed by cisplatin treatment measured after 72 hrs by MTT assay. It is filed as functional. The conditions noted are these: in the assay text read “at 500 nM” for “at 500 uM”. Summed up:
as §2

The subject of test [8] is CAL-27. As to the kind of experiment: Potentiation of 0.5 uM cisplatin-induced cytotoxicity against human CAL27 cells assessed as decrease in cell viability measuring combination index at 600 uM preincubated for 48 hrs followed by cisplatin treatment measured after 72 hrs by MTT assay. Particulars: in the assay text read “at 600 nM” for “at 600 uM”. The class given is functional. The method, boiled down: as §2

For test [9], the system named is CAL-27. Kind of test: Potentiation of 0.5 uM cisplatin-induced cytotoxicity against human CAL27 cells assessed as decrease in cell viability measuring combination index at 700 uM preincubated for 48 hrs followed by cisplatin treatment measured after 72 hrs by MTT assay. The class given is functional. The conditions noted are these: in the assay text read “at 700 nM” for “at 700 uM”. Summed up:
as §2

Test [10] deals with CAL-27. As to the kind of experiment: Potentiation of 1 uM cisplatin-induced cytotoxicity against human CAL27 cells assessed as decrease in cell viability by measuring combination index at 600 uM preincubated for 48 hrs followed by cisplatin treatment measured after 72 hrs by MTT assay. It is filed as functional. The method, boiled down: (§3)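 HDAC inhibitor was added 48 h before cisplatin, then cells were exposed to cisplatin for 72 h and viability was read by MTT assay. Combination index was computed by the Chou–Talalay method: CI > 1 is antagonism, CI = 1 additive, CI < 0.9 synergism. Points with fraction affected below 0.20 were flagged.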

Test [11] relates to CAL-27. As to the kind of experiment: Potentiation of 1 uM cisplatin-induced cytotoxicity against human CAL27 cells assessed as decrease in cell viability by measuring combination index at 700 uM preincubated for 48 hrs followed by cisplatin treatment measured after 72 hrs by MTT assay. It is filed as functional. The method, boiled down: as §3
Test [12] deals with CAL-27. Kind of test: Potentiation of 2 uM cisplatin-induced cytotoxicity against human CAL27 cells assessed as decrease in cell viability by measuring combination index at 800 uM preincubated for 48 hrs followed by cisplatin treatment measured after 72 hrs by MTT assay. The class given is functional. Particulars: in the assay text read “at 800 nM” for “at 800 uM”. The method, boiled down: as §3

The subject of test [13] is CAL-27. Kind of test: Potentiation of 5 uM cisplatin-induced cytotoxicity against human CAL27 cells assessed as decrease in cell viability by measuring combination index at 500 uM preincubated for 48 hrs followed by cisplatin treatment measured after 72 hrs by MTT assay. It is filed as functional. Particulars: in the assay text read “at 500 nM” for “at 500 uM”. The method, boiled down:
as §3

Test [14] deals with CAL-27. As to the kind of experiment: Potentiation of 5 uM cisplatin-induced cytotoxicity against human CAL27 cells assessed as decrease in cell viability by measuring combination index at 600 uM preincubated for 48 hrs followed by cisplatin treatment measured after 72 hrs by MTT assay. The class given is functional. The conditions noted are these: in the assay text read “at 600 nM” for “at 600 uM”. The method, boiled down: as §3

Test [15] concerns CAL-27. As to the kind of experiment: Potentiation of 5 uM cisplatin-induced cytotoxicity against human CAL27 cells assessed as decrease in cell viability by measuring combination index at 800 uM preincubated for 48 hrs followed by cisplatin treatment measured after 72 hrs by MTT assay. Particulars: in the assay text read “at 800 nM” for “at 800 uM”. It is filed as functional. Summed up:
as §3

The target in test [16] is T1, Histone deacetylase 1/6 (Homo sapiens) (UniProt Q13547+Q9UBN7). As to the kind of experiment: Inhibition of HDAC1/HDAC6 in human Cal27CisR cells assessed as potentiation of 1 uM cisplatin-induced cytotoxicity by measuring combination index at 800 uM preincubated for 48 hrs followed by cisplatin treatment measured after 72 hrs by MTT assay. The class given is cell-based. Summed up:
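Cal27CisR cells preincubated 48 h with the HDAC inhibitor, then exposed to cisplatin for 72 h. Viability read by MTT. Combination index calculated by the Chou–Talalay method: CI > 1 antagonism, CI = 1 additive, CI < 0.9 synergism. Points with fraction affected below 0.20 are flagged. Values are the mean of three experiments.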

Test [17] deals with T1, Histone deacetylase 1/6 (Homo sapiens). As to the kind of experiment: Inhibition of HDAC1/HDAC6 in human Cal27CisR cells assessed as potentiation of 5 uM cisplatin-induced cytotoxicity by measuring combination index at 600 uM preincubated for 48 hrs followed by cisplatin treatment measured after 72 hrs by MTT assay. The class given is cell-based. The method, boiled down: as §2

The target is the same in test [18]. As to the kind of experiment: Inhibition of HDAC1/HDAC6 in human Cal27CisR cells assessed as potentiation of 5 uM cisplatin-induced cytotoxicity by measuring combination index at 800 uM preincubated for 48 hrs followed by cisplatin treatment measured after 72 hrs by MTT assay. The class given is cell-based. Summed up: as §2
The target is the same in test [19]. As to the kind of experiment: Inhibition of HDAC1/HDAC6 in human Cal27CisR cells assessed as potentiation of 10 uM cisplatin-induced cytotoxicity by measuring combination index at 500 nM preincubated for 48 hrs followed by cisplatin treatment measured after 72 hrs by MTT assay.
Test [20] has the same target. Kind of test: Inhibition of HDAC1/HDAC6 in human Cal27CisR cells assessed as potentiation of 3.16 uM cisplatin-induced cytotoxicity by measuring combination index at 800 nM preincubated for 48 hrs followed by cisplatin treatment measured after 72 hrs by MTT assay.

T1 sequence (Q13547 whole entry, looked up): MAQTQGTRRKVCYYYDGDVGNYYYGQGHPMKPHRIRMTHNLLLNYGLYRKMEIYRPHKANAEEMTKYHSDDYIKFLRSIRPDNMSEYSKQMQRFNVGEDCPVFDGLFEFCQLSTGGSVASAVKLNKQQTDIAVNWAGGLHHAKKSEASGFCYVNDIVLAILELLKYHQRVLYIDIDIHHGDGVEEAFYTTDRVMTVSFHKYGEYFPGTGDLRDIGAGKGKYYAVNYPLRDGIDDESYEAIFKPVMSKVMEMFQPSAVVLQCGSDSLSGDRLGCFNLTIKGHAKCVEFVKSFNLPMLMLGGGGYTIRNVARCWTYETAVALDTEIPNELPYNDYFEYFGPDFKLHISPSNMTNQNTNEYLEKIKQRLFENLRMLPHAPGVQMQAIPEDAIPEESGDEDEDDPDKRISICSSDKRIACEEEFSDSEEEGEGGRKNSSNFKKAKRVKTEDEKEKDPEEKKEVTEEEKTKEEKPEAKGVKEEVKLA
T1 sequence (Q9UBN7 whole entry, looked up): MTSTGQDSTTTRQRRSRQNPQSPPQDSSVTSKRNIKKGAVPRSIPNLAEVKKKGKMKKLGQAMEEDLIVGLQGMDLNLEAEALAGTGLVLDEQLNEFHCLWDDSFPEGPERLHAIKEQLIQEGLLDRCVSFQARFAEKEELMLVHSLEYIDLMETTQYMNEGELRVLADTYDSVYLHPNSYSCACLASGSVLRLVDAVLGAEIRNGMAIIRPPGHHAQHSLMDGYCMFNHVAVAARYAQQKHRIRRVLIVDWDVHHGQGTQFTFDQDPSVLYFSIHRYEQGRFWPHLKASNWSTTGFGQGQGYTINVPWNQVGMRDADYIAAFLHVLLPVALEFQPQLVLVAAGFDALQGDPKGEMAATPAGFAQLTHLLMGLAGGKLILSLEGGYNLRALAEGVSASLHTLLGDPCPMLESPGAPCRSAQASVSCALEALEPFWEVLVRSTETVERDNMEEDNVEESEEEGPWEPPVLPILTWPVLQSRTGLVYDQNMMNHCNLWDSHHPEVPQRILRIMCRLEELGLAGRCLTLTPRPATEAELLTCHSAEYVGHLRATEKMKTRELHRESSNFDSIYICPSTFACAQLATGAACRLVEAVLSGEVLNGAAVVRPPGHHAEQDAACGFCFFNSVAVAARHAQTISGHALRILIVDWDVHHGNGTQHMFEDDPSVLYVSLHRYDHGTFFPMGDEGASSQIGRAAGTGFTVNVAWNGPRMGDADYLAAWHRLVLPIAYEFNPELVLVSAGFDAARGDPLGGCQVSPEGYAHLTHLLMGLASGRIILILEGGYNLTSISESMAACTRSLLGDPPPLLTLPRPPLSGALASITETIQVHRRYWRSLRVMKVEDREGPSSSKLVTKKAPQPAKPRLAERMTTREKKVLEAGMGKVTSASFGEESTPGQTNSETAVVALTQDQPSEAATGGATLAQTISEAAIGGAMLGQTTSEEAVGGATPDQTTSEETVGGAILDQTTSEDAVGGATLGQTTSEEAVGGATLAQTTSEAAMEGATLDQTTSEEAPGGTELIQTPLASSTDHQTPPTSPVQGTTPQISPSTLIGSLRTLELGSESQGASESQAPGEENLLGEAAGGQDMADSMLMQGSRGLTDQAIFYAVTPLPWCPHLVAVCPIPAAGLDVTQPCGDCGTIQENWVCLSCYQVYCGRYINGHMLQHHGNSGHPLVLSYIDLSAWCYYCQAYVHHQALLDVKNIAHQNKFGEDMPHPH

For the compound `COc1cc(NC(=O)NOCCCCCC(=O)NO)c2ncccc2c1`, the IC50 was 400 nM in test [1], 1210 nM in test [2] and above 10000 nM in test [3]. For the same compound, the Ratio IC50 in [4] is below 15; in test [5] it was above 100. Moreover, the CI is reported as below 0.2 in test [6]; 0.87 in test [7]; 0.77 in test [8]; 0.97 in test [9]; 0.57 in [10]; 0.63 in test [11]. Besides, the CI in test [12] turned out to be 0.43; in test [13], 0.35; in test [14] it was 0.34; in test [15], 0.36; in [16] it was 0.81; in test [17], 0.6. The CI amounted to 0.37 in [18], 0.36 in [19] and 0.51 in test [20].

On to `COc1cc(NC(=O)NOCCCCCC(=O)NO)c2nccc(C)c2c1`, for which the IC50 was 300 nM in test [1], 600 nM in [2] and above 10000 nM in [3]. Further, the figures for the Ratio IC50 in test [4] and in test [5] were below 15 and above 100, respectively. The CI in test [6] is recorded as 0.56; in [7], 0.49; in [8] it was 0.58; in [9], 0.57; in test [10], 0.37; in test [11] it was 0.43. Besides, the CI was 0.38 in test [12]; 0.29 in test [13]; 0.33 in test [14]; 0.38 in test [15]; 1.09 in test [16]; 0.25 in test [17]. For the same compound, the CI in test [18] stood at 0.23; in test [19], 0.25; in test [20] it was 0.26.

With `COc1cc(NC(=O)NOCCCCCC(=O)NO)c2nc(OC)cc(C)c2c1`, the results for the IC50 in test [1], in [2] and in [3] were 400 nM, 590 nM and above 10000 nM, respectively. Also, the Ratio IC50 in test [4] was determined as 15; in [5], 550. In addition, the CI in test [6] is reported as 0.84; in test [7], 0.66; in [8] it was 0.66; in [9], 0.7; in test [10], 0.53; in [11] it was 0.61. The CI in test [12] worked out at 0.66; in test [13], 0.43; in [14] it was 0.49; in test [15], 0.69; in [16] it was 0.65; in test [17], 0.2. Also, the CI in [18] was found to be 0.26; in test [19], 0.16; in test [20] it was 0.29.
